# Compound activity: PubChem BioAssay, Johns Hopkins Ion Channel Center
# TRPC6 act – activators of mouse TRPC6 channel; Q61143; HEK293-TRPC6 membrane potential dye fluorescence; active compounds read high; B-score at 10 µM; 0.13% of 310,000 active; AID 2550;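 active = B-score of the integrated fluorescence ratio above library mean plus 3 SD, and starting fluorescence ratio within library mean plus 5 SD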;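 note: higher score means more depolarization so channel activation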
# TRPC6 inh – blocks the mouse TRPC6 cation channel; AID 2553; HEK293-TRPC6, membrane potential dye, ACh-evoked depolarization; active compounds read low; 1.1% of 310,000 active; Q61143; B-score at 10 µM;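 active = B-score under library mean minus 3 SD, initial fluorescence not abnormally high, positive integrated signal ratio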;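 note: B-score derived from integrated fluorescence ratio over the kinetic read; more negative B-score means stronger inhibition of depolarization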
# TRPC4 block – inhibitors of mouse TRPC4 channel | Q9QUQ5 | HEK293 TRPC4beta/mu-opioid, DAMGO-evoked Fluo4 calcium flux; active compounds read low | B-score at 10 µM | 0.39% of 300,000 active | AID 2247;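 active = B-score over 3 SD under the library average, no early fluorescence shift, positive overall ratio signal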
#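 System: stable TRPC4beta/mu-opioid receptor HEK293 cells; Dosing: single-point compound dosing; Measured by: Fluo4 Ca2+ flux fluorescence; Read-out basis: per-well B score of integrated baseline-normalized Fluo4 ratio.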
# TRPC4 potent – TRPC4 (mouse) allosteric potentiation | Q9QUQ5 | HEK293 TRPC4beta/mu-opioid, DAMGO EC20, Fluo-4 Ca2+ flux; active compounds read high | B-score at 10 µM | 0.42% of 310,000 active | AID 2227;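 active = B-score of calcium response area above 5 SD of library B-scores, with initial fluorescence ratio within 5 SD of library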
# TRPC4 agonist – TRPC4 (mouse) channel activation | HEK293 TRPC4beta/mu-opioid, Fluo4 calcium fluorescence; active compounds read high | B-score at 10 µM | 0.49% of 310,000 active | AID 2237;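 active = B-score above 5 SD of library B-scores, and initial fluorescence ratio not above library mean plus 5 SD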;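 note: positive B-score marks a calcium rise read as TRPC4 activation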
#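 system = HEK293 cells stably co-expressing mouse TRPC4beta and mu-opioid receptor | schedule = Fluo4 dye loading 45 min at room temperature, 110 s recording | measure = B-scored integrated calcium fluorescence ratio | signal = Fluo4 calcium-sensitive dye fluorescence, kinetic, 1 Hz baseline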
# TRPC4 spec 2 – second selectivity test of TRPC6 inhibitors: effect on mouse TRPC4; inhibition, % at 10 µM; shares compounds with TRPC6 inh; 42% of 920 active; HEK293 TRPC4/MOR, membrane potential dye fluorescence; channel activated by saturating DAMGO dose;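 active = compounds whose fluorescence signal differed from control wells by over 3 SD, either direction, in both duplicate plates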
# TRPC4 spec – mouse TRPC4 off-target activity of TRPC6 inhibitors | shares compounds with TRPC6 inh | HEK293 TRPC4/mu-opioid, membrane potential fluorescence | activity change, negative = inhibition, % at 10 µM | 61% of 920 active;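 active = rise or fall in signal beyond 3 SD of buffer-only wells in both replicate plates, either sign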;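 note: integrated kinetic ratio of fluorescence range over baseline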
# HEK293 MPD ctr 2-1 – second check of TRPC6 inhibitor effects in parental HEK293 cells. shares compounds with TRPC6 inh. parental HEK293 membrane potential dye fluorescence; maximal acetylcholine challenge after compound addition. signal change vs control, % at 10 µM. 31% of 920 active;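 active = membrane potential signal moving either way by over 3 SD of the maximum-effect control, in both duplicate plates, meaning non-specific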
# HEK293 MPD ctr-1 – counter-screen for TRPC6 inhibitors: effect in parental HEK293 cells. parental HEK293 membrane potential dye fluorescence. 60% of 920 active. membrane potential signal change, % at 10 µM. shares compounds with TRPC6 inh;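 active = membrane potential signal shifting up or down by more than 3 SD of buffer-only wells, on both duplicate plates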
# HEK293 MPD ctr-2 – parental HEK293 nonspecific activity of TRPC6 modulators | shares compounds with TRPC6 inh | membrane potential dye fluorescence | membrane potential signal change, % at 10 µM | 51% of 2,400 active | AID 488924;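 active = membrane potential signal moves up or down beyond 5 SD from buffer-only wells, on both duplicate plates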
# HEK293 MPD ctr 2-2 – parental HEK293 nonspecific activity of TRPC6 modulators, second screen. shares compounds with TRPC6 inh. membrane potential dye fluorescence; after compound, maximal acetylcholine stimulation. inhibition, % at 10 µM. 14% of 2,400 active. AID 488926;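 active = membrane potential signal drops by more than 5 SD from the mean control signal, in both duplicate plates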
# TRPC4 ctr mod – mouse TRPC4 off-target activity of TRPC6 modulators; shares compounds with TRPC6 inh; HEK293 TRPC4/mu-opioid, membrane potential fluorescence; percent change from control (negative = decrease, positive = increase), % at 10 µM; 69% of 2,400 active;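 active = membrane potential signal moved up or down beyond 5 SD of buffer control wells, in both duplicate plates, actives on both sides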
# TRPC4 ctr inh 2 – second check of whether TRPC6 modulators also affect mouse TRPC4; shares compounds with TRPC6 inh; HEK293 TRPC4/mu-opioid, membrane potential dye fluorescence; stimulated with maximal-effect DAMGO; inhibition, % at 10 µM; 55% of 2,400 active;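 active = drop in membrane potential signal beyond 5 SD of the control wells in both duplicate plates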;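 note: TRPC4 counter screen for TRPC6 hits run under conditions tuned for TRPC6 not TRPC4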
# TRPC6 block conf – mouse TRPC6 inhibitor confirmation. shares compounds with TRPC6 inh. HEK293-TRPC6, membrane potential dye, ACh-evoked depolarization. inhibition, % at 10 µM. 43% of 3,300 active. AID 488960;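 active = fluorescence ratio falls more than 5 SD below the full-stimulation control mean, in both duplicate runs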;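 note: integrated fluorescence ratio of peak minus minimum over baseline after agonist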
# TRPC6 act conf – mouse TRPC6 activator confirmation; shares compounds with TRPC6 inh; HEK293-TRPC6 membrane potential dye fluorescence, FDSS; activation, % at 10 µM; 11% of 2,800 active; AID 488961;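 active = ratio signal rise beyond 5 SD above unstimulated control wells' mean, seen in both duplicate runs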
# A number is an active result; - = inactive; . = no result given. An excerpt weighted towards active compounds, which were near 2.3% of everything screened.
SMILES,TRPC6 act,TRPC6 inh,TRPC4 block,TRPC4 potent,TRPC4 agonist,HEK293 MPD ctr-2,HEK293 MPD ctr 2-2,TRPC4 ctr mod,TRPC4 ctr inh 2,TRPC6 block conf,TRPC6 act conf,others
Cc1ccc(-n2cc(CNCCN3CCOC3=O)c(-c3cccc(C)c3)n2)cc1,-,-5.82,-,-,-,-,-,10.0%,58.0%,-,-,
N=c1c(C(=O)NC2CCCC2)cc2c(=O)n3ccccc3nc2n1C1CCCC1,-,-10.8,-,-,-,-144.0%,62.0%,-31.0%,58.0%,55.5%,-,
Cc1cc(N)c(C)c([N+](=O)[O-])c1C,-,-,-,-,-,.,.,.,.,.,.,
CN(C)CCCN(C(=O)c1ccc(Cl)s1)c1nc2cc3c(cc2s1)OCO3,-,-6.09,-,-,100,-,-,-21.5%,84.5%,48.0%,-,
C=CCC(C(=O)OC)(C(=O)OC)c1ccccc1[N+](=O)[O-],-,-,-,-,-,.,.,.,.,.,.,
CCCCn1c(=N)n(CC(O)c2ccccc2)c2ccccc21 (configuration not stated),-,-,-,-,-,.,.,.,.,.,.,
CN1CCN(c2ncnc3c2[nH]c2ccc(F)cc23)CC1,-,-,-,-,-,.,.,.,.,.,.,
Cc1ccccc1NC(C)C(=O)N/N=C/c1ccccc1OCc1cccc(Br)c1 (configuration not stated),-,-5.2,-,-,-,-,-,-,-,-,-,
CCOc1cc(/C=N/NC(=O)c2ccccn2)ccc1OC(=O)c1ccc(F)cc1,-,-5.3,-,-,-,-,-,-,-,-,-,
Cc1cc2nc3ccc(N(C)C)cc3nc2cc1N,-,-6.42,-,-,-,-82.0%,-,-42.0%,-,-,-,
O=C(C1CCN(CCCc2ccccc2)CC1)N(CCc1ccccc1)Cc1ccccc1,-,-5.54,-,-,-,109.5%,-,-,86.5%,67.5%,.,
Cc1onc(-c2ccccc2Cl)c1C(=O)Nc1nnc(Cc2ccc(Cl)cc2)s1,-,-6.62,-,-,-,.,.,.,.,-,-,TRPC4 spec 2=-;TRPC4 spec=-;HEK293 MPD ctr 2-1=-;HEK293 MPD ctr-1=-
CCCNC(=O)c1onc(CSc2ccncc2)c1C(=O)NCCC,-,-,-,-,-,.,.,.,.,.,.,
Cc1ccc(C)c(-c2csc(N/N=C/c3ccco3)n2)c1,-,-,-,-,-,.,.,.,.,.,.,
O=c1[nH]c2ccccc2c(O)c1-c1ccccc1,-,-,-,-,-,.,.,.,.,.,.,
CC(C)n1c(SCC(N)=O)nc2c1c(=O)n(C)c(=O)n2C,-,-,-,-,-,.,.,.,.,.,.,
COc1ccccc1NC(=O)C1=C(C)NC(SCC(=O)Nc2ccc(C(=O)O)cc2)=C(C#N)C1c1cccs1 (configuration not stated),-,-,-,-,-,.,.,.,.,.,.,
COc1cc2c(cc1OC)CN(C(=O)c1cc(S(=O)(=O)N3CCOCC3)c(Cl)cc1Cl)CC2,-,-,-,-,-,.,.,.,.,.,.,
O=C(c1ccccc1[N+](=O)[O-])N1CC2C3C=CC(C3)C2C1 (configuration not stated),-,-5.45,-,-,-,-,-,-,-,-,-,
CN(C)CC/C=C1/c2ccccc2Sc2ccc(Cl)cc21,-,-5.3,-,-,-,-,-,9.0%,54%,48%,-,
CCOCCOCCC(C(=O)OCC)P(=O)(c1ccccc1)c1ccccc1 (configuration not stated),-,-,-,-,-,.,.,.,.,.,.,
CCN(CC)CCNC(=O)c1cn(CC)c2ccc(S(=O)(=O)N3CCOCC3)cc2c1=O,-,-,-,-,-,.,.,.,.,.,.,
O=C(COc1ccccc1)NC(Cc1c[nH]c2ccccc12)C(=O)O (configuration not stated),-,-,-,-,-,.,.,.,.,.,.,
COCCN(C(=O)Cn1nnc2ccccc21)C(C(=O)NC1CCCC1)c1ccc(OC)cc1OC (configuration not stated),20,-,-,-,-,600%,194%,118%,-,.,311%,
Cc1ccc(S(=O)(=O)Nc2nc3ccc(S(C)(=O)=O)cc3s2)cc1,-,-,-,-,-,.,.,.,.,.,.,
SMILES,TRPC6 act,TRPC6 inh,TRPC4 block,TRPC4 potent,TRPC4 agonist,HEK293 MPD ctr-2,HEK293 MPD ctr 2-2,TRPC4 ctr mod,TRPC4 ctr inh 2,TRPC6 block conf,TRPC6 act conf,others
CC1(C)CN=C(N(Cc2ccccc2)C(=O)Nc2ccccc2)S1,-,-,-,-,-,.,.,.,.,.,.,
O=c1cc(-c2ccc(Cl)c(Cl)c2)[nH][nH]1,-,-5.1,-,-,-,-,-,-,-,-,-,
COc1ccc2[nH]c3c(c2c1)CCNC3C1CC=C(C)CC1 (configuration not stated),-,-6.3,-,-,-,-,-,-,56.5%,36.0%,-,
CN(C)CCNc1c2c(nc3ccccc13)CCC2,-,-9.1,-,-,-,-202%,110%,-36%,77%,74%,-,
CCOC(=O)N1CCC(NC2CCCCCCC2)CC1,-,-8.5,-,-,-,.,.,.,.,-,.,TRPC4 spec 2=-;TRPC4 spec=-;HEK293 MPD ctr 2-1=-;HEK293 MPD ctr-1=3.0%
Cc1ccn(CC(=O)NC2CCCN(Cc3ccc(CC(C)C)cc3)C2)n1 (configuration not stated),-,-5.76,-,-,145,111.5%,-,37.5%,-,-,.,
O=C(CSc1ncc(-c2ccccc2)n1CC1CCCO1)N1CCCCC1 (configuration not stated),-,-6,-,-,-,100%,-,13%,-,-,.,
COc1cc(OC)cc(-c2nnc(NC(=O)c3ccc4c(c3)OCCO4)o2)c1,-,-,-,-,-,.,.,.,.,.,.,
